Experimental data published in ChEMBL document CHEMBL1137088, “Distamycin analogues with enhanced lipophilicity: synthesis and antimicrobial activity” (2004).
≈ marks a conversion by molar mass, not a printed value. Calls of active or inactive are those of the source. No cut-off for these calls is given here.

Assays:
[1] = Antibacterial activity against Proteus vulgaris NCTC 4175 strain; na = not active; type: functional
Klebsiella aerogenes [2] = assay: Antibacterial activity against Klebsiella aerogenes WRL CN 345 strain.; type: functional, WRL CN 375; conditions: Klebsiella aerogenes, WRL CN 375; read-out: MIC
Escherichia coli = assay: Antibacterial activity against Escherichia coli NCTC 9001 strain.; type: functional, organism-based
Staphylococcus aureus [3] = assay: Antibacterial activity against Staphylococcus aureus NCTC 6571 strain.; type: functional
[4] = system: Mycolicibacterium fortuitum; assay: Antibacterial activity against Mycobacterium fortuitum NCTC 10394 strain.; type: functional
Enterobacter cloacae = assay: Antibacterial activity against Enterobacter cloacae NCTC 10005 strain.; type: functional, organism-based
Enterococcus faecalis [5] = assay: Antibacterial activity against Streptococcus faecalis NCTC 775 strain.; type: functional
Aspergillus niger [6] = assay: Antifungal activity against Aspergillus niger IMI17454 strain.; type: functional; conditions: Aspergillus niger; read-out: MIC
Aspergillus nidulans = assay: Antifungal activity against Aspergillus nidulans CABI 0160037 strain; type: functional
Staphylococcus aureus [7] = assay: Antibacterial activity against MRSA PHLS M1 strain; na = not active; type: functional, organism-based
Candida albicans = assay: Antifungal activity against Candida albicans NCPF 3179 strain.; type: functional; conditions: Candida albicans; read-out: MIC
[8] = Antifungal activity against Candida albicans NCPF 3179 strain; na = not active; type: functional
Staphylococcus aureus [9] = assay: Antibacterial activity against methicillin-resistant Staphylococcus aureus (MRSA) PHLS M1 strain.; type: functional
How it was run: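 Read-out is the minimum inhibitory concentration, reported in µM. Amoxycillin is tested alongside as the reference antibiotic.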

[10] = Antibacterial activity against Enterobacter cloacae NCTC 10005 strain; type: functional
Aspergillus niger [11] = assay: Antifungal activity against Aspergillus niger IMI17454 strain; na = not active; type: functional
Proteus vulgaris = assay: Antibacterial activity against Proteus vulgaris NCTC 4175 strain.; type: functional
Klebsiella aerogenes [12] = assay: Antibacterial activity against Klebsiella aerogenes WRL CN 345 strain; na = not active; type: functional, organism-based
Staphylococcus aureus [13] = assay: Antibacterial activity against Staphylococcus aureus NCTC 6571 strain; na = not active; type: functional, organism-based
Enterococcus faecalis [14] = assay: Antibacterial activity against Streptococcus faecalis NCTC 775 strain; na = not active; type: functional, organism-based
[15] = system: Mycolicibacterium fortuitum; assay: Antibacterial activity against Mycobacterium fortuitum NCTC 10394 strain; na = not active; type: functional, organism-based

SMILES	MIC [1]	MIC (Klebsiella aerogenes [2]) [µM]	MIC (Escherichia coli)	MIC (Staphylococcus aureus [3]) [µM]	MIC [4] [µM]	MIC (Enterobacter cloacae)	MIC (Enterococcus faecalis [5]) [µM]	MIC (Aspergillus niger [6]) [µM]	MIC (Aspergillus nidulans) [µM]	MIC (Staphylococcus aureus [7])	MIC (Candida albicans) [µM]	MIC [8]	MIC (Staphylococcus aureus [9])	MIC [10] [µM]	MIC (Aspergillus niger [11])	MIC (Proteus vulgaris) [µM]	MIC (Klebsiella aerogenes [12])	MIC (Staphylococcus aureus [13])	MIC (Enterococcus faecalis [14])	MIC [15]
CC(C)n1cc(NC(=O)c2cc(NCc3ccccc3)cn2C)cc1C(=O)Nc1cc(C(=O)NCCCN(C)C)n(C)c1	inactive	147 (≈ 86.3 µg/mL)	inactive	147 (≈ 86.3 µg/mL)	73.5 (≈ 43.1 µg/mL)	inactive	147 (≈ 86.3 µg/mL)	147 (≈ 86.3 µg/mL)	73.5 (≈ 43.1 µg/mL)	inactive	147 (≈ 86.3 µg/mL)	–	–	–	–	–	–	–	–	–
OC(Cn1cncn1)(Cn1cncn1)c1ccc(F)cc1F [FLUCONAZOLE]	–	–	–	–	–	–	–	> 300	90.8 (≈ 27.8 µg/mL)	–	–	81.6 µM (≈ 25 µg/mL)	–	–	–	–	–	–	–	–
CN(C)CCCNC(=O)c1cc(NC(=O)c2cc(NC(=O)c3cc(NC=O)cn3C)cn2CC2CC2)cn1C	inactive	38.4 (≈ 20.6 µg/mL)	inactive	153 (≈ 82.1 µg/mL)	38.4 (≈ 20.6 µg/mL)	–	76.9 (≈ 41.3 µg/mL)	–	153 (≈ 82.1 µg/mL)	–	76.9 (≈ 41.3 µg/mL)	–	76.9 µM (≈ 41.3 µg/mL)	76.9 (≈ 41.3 µg/mL)	inactive	–	–	–	–	–
CC1(C)S[C@@H]2[C@H](NC(=O)[C@H](N)c3ccc(O)cc3)C(=O)N2[C@H]1C(=O)O [AMOXICILLIN]	–	8.1 (≈ 2.96 µg/mL)	–	0.49 (≈ 0.179 µg/mL)	16.1 (≈ 5.88 µg/mL)	–	0.49 (≈ 0.179 µg/mL)	–	–	–	–	–	16.1 µM (≈ 5.88 µg/mL)	4 (≈ 1.46 µg/mL)	–	4 (≈ 1.46 µg/mL)	–	–	–	–
CCC(C)n1ncn(-c2ccc(N3CCN(c4ccc(OC[C@H]5CO[C@](Cn6cncn6)(c6ccc(Cl)cc6Cl)O5)cc4)CC3)cc2)c1=O (some centres not stated) [ITRACONAZOLE]	–	–	–	–	–	–	–	17.7 (≈ 12.5 µg/mL)	35.4 (≈ 25 µg/mL)	–	–	35.4 µM (≈ 25 µg/mL)	–	–	–	–	–	–	–	–
CC(C)c1sc(NC(=O)c2cc(NC=O)cn2C)nc1C(=O)Nc1cc(C(=O)NCCCN(C)C)n(C)c1	inactive	38.1 (≈ 20.7 µg/mL)	inactive	4.8 (≈ 2.6 µg/mL)	19 (≈ 10.3 µg/mL)	–	9.5 (≈ 5.16 µg/mL)	38.1 (≈ 20.7 µg/mL)	9.5 (≈ 5.16 µg/mL)	–	38.1 (≈ 20.7 µg/mL)	–	19.1 µM (≈ 10.4 µg/mL)	9.5 (≈ 5.16 µg/mL)	–	–	–	–	–	–
CN(C)CCCNC(=O)c1cc(NC(=O)c2cc(NC(=O)c3cc(NC=O)cn3C)cn2C2CCCC2)cn1C	inactive	–	inactive	75 (≈ 41.3 µg/mL)	75.3 (≈ 41.5 µg/mL)	inactive	75 (≈ 41.3 µg/mL)	–	–	–	75.3 (≈ 41.5 µg/mL)	–	75.3 µM (not active) (≈ 41.5 µg/mL)	–	inactive	–	inactive	–	–	–
CC(=O)Nc1cc(C(=O)Nc2cc(C(=O)Nc3cc(C(=O)NCCCN(C)C)n(C)c3)n(C)c2)n(C)c1	–	80 (≈ 40.8 µg/mL)	inactive	–	160 (≈ 81.7 µg/mL)	–	160 (≈ 81.7 µg/mL)	160 (≈ 81.7 µg/mL)	160 (≈ 81.7 µg/mL)	–	160 (≈ 81.7 µg/mL)	–	40 µM (≈ 20.4 µg/mL)	160 (≈ 81.7 µg/mL)	–	160 (≈ 81.7 µg/mL)	–	inactive	–	–
COc1cccc(C(=O)Nc2cc(C(=O)Nc3cc(C(=O)Nc4cc(C(=O)NCCCN(C)C)n(C)c4)n(CCC(C)C)c3)n(C)c2)c1	inactive	–	inactive	16.2 (≈ 10.7 µg/mL)	32.4 (≈ 21.3 µg/mL)	inactive	16.2 (≈ 10.7 µg/mL)	–	–	–	–	inactive	2 µM (≈ 1.32 µg/mL)	–	inactive	–	inactive	–	–	–
CCn1cc(NC(=O)c2cc(NC(=O)c3cc(NC=O)cn3C)cn2C)nc1C(=O)NCCCN(C)C	–	40 (≈ 20.5 µg/mL)	inactive	–	160 (≈ 81.9 µg/mL)	inactive	–	–	160 (≈ 81.9 µg/mL)	inactive	–	inactive	–	–	inactive	160 (≈ 81.9 µg/mL)	–	inactive	inactive	–
COc1cccc(C(=O)Nc2cc(C(=O)Nc3cc(C(=O)Nc4cc(C(=O)NCCCN5CCN(C)CC5)n(C)c4)n(CCC(C)C)c3)n(C)c2)c1	–	121 (≈ 86.4 µg/mL)	inactive	60 (≈ 42.8 µg/mL)	121 (≈ 86.4 µg/mL)	–	60.4 (≈ 43.1 µg/mL)	121 (≈ 86.4 µg/mL)	30.2 (≈ 21.6 µg/mL)	–	121 (≈ 86.4 µg/mL)	–	121 µM (≈ 86.4 µg/mL)	121 (≈ 86.4 µg/mL)	–	121 (≈ 86.4 µg/mL)	–	–	–	–
CC(C)c1sc(NC(=O)c2cc(NC(=O)c3cc(NC=O)cn3C)cn2C)nc1C(=O)NCCCN(C)C	–	76.2 (≈ 41.4 µg/mL)	inactive	4.7 (≈ 2.55 µg/mL)	19 (≈ 10.3 µg/mL)	–	9.5 (≈ 5.16 µg/mL)	76.1 (≈ 41.3 µg/mL)	76.1 (≈ 41.3 µg/mL)	–	76.1 (≈ 41.3 µg/mL)	–	38.1 µM (≈ 20.7 µg/mL)	76.2 (≈ 41.4 µg/mL)	–	9.5 (≈ 5.16 µg/mL)	–	–	–	–
CC(C)CCn1cc(NC(=O)c2cc(NC(=O)c3cc([N+](=O)[O-])cn3C)cn2C)cc1C(=O)Nc1cc(C(=O)NCCCN(C)C)n(C)c1	–	15.8 (≈ 10.7 µg/mL)	inactive	31.6 (≈ 21.4 µg/mL)	15.8 (≈ 10.7 µg/mL)	inactive	15.8 (≈ 10.7 µg/mL)	15.8 (≈ 10.7 µg/mL)	25.8 (≈ 17.5 µg/mL)	–	15.8 (≈ 10.7 µg/mL)	–	126 µM (≈ 85.3 µg/mL)	–	–	126 (≈ 85.3 µg/mL)	–	–	–	–
CC(=O)Nc1cc(C(=O)Nc2cc(C(=O)Nc3cc(C(=O)NCCCN4CCCC4)n(C)c3)n(C)c2)n(C)c1	inactive	153 (≈ 82.1 µg/mL)	inactive	–	76.9 (≈ 41.3 µg/mL)	–	153 (≈ 82.1 µg/mL)	153 (≈ 82.1 µg/mL)	153 (≈ 82.1 µg/mL)	inactive	–	inactive	–	153 (≈ 82.1 µg/mL)	–	–	–	inactive	–	–
CC(C)n1cc(NC(=O)c2cc(NC(=O)c3cc(NC=O)cn3C(C)C)cn2C(C)C)cc1C(=O)NCCCN(C)C	–	36 (≈ 20.9 µg/mL)	inactive	144 (≈ 83.6 µg/mL)	72 (≈ 41.8 µg/mL)	–	72 (≈ 41.8 µg/mL)	72 (≈ 41.8 µg/mL)	72 (≈ 41.8 µg/mL)	–	144 (≈ 83.6 µg/mL)	–	144 µM (≈ 83.6 µg/mL)	36 (≈ 20.9 µg/mL)	–	144 (≈ 83.6 µg/mL)	–	–	–	–
CC(=O)Nc1cc(C(=O)Nc2cc(C(=O)Nc3nc(C(=O)NCCCN(C)C)c(C(C)C)s3)n(C)c2)n(C)c1	inactive	–	inactive	–	–	inactive	74.5 (≈ 41.5 µg/mL)	74.5 (≈ 41.5 µg/mL)	–	inactive	–	inactive	–	–	–	–	inactive	inactive	–	inactive
CN(C)CCCNC(=O)c1cc(NC(=O)c2cc(NC(=O)c3cc(NC(=O)/C=C/c4ccccc4)cn3C)cn2C)cn1C	–	70.2 (≈ 42 µg/mL)	inactive	8.8 (≈ 5.27 µg/mL)	140 (≈ 83.8 µg/mL)	–	8.8 (≈ 5.27 µg/mL)	140 (≈ 83.8 µg/mL)	70.2 (≈ 42 µg/mL)	–	35.1 (≈ 21 µg/mL)	–	140 µM (≈ 83.8 µg/mL)	70.2 (≈ 42 µg/mL)	–	70 (≈ 41.9 µg/mL)	–	–	–	–
Cc1sccc1C(=O)Nc1cc(C(=O)Nc2cc(C(=O)Nc3cc(C(=O)NCCCN(C)C)n(C)c3)n(C)c2)n(C)c1	inactive	70.8 (≈ 42 µg/mL)	inactive	–	35.4 (≈ 21 µg/mL)	inactive	141 (≈ 83.6 µg/mL)	141 (≈ 83.6 µg/mL)	70.8 (≈ 42 µg/mL)	–	–	inactive	141 µM (≈ 83.6 µg/mL)	–	–	–	–	inactive	–	–
CC(=O)Nc1cc(C(=O)Nc2cc(C(=O)Nc3cc(C(=O)NCCCN4CCN(C)CC4)n(C)c3)n(CCC(C)C)c2)n(C)c1	–	136 (≈ 84.6 µg/mL)	inactive	–	136 (≈ 84.6 µg/mL)	inactive	–	–	136 (≈ 84.6 µg/mL)	inactive	–	inactive	–	–	inactive	136 (≈ 84.6 µg/mL)	–	inactive	inactive	–
CN[C@@H]1[C@H](O[C@H]2[C@H](O[C@H]3[C@H](O)[C@@H](O)[C@H](N=C(N)N)[C@@H](O)[C@@H]3N=C(N)N)O[C@@H](C)[C@]2(O)C=O)O[C@@H](CO)[C@H](O)[C@H]1O [STREPTOMYCIN]	–	–	–	10.8 (≈ 6.28 µg/mL)	–	–	–	–	–	–	–	–	–	–	–	–	–	–	–	–
